Screens as filed in PubChem BioAssay.
M18AAP inhibitor: PfM18AAP enzyme inhibition; recombinant PfM18AAP, H-Glu-NHMec fluorogenic cleavage; inhibition, % at 7.35 µM; 290,000 compounds, 1.2% hits;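 active = inhibition above the campaign mean inhibition over all tested compounds plus 3 SD, cut at about 28% in these data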
CTSL1 counter: blocks F. hepatica cathepsin L1 in PFM18AAP counter-screen; inhibition, % at 5.96 µM; AID 1906; 300,000 compounds, 0.49% hits; recombinant F. hepatica cathepsin L1, Z-Leu-Arg-MCA fluorescence;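 active = inhibition above the mean of all tested compounds plus 3 SD, set per screening campaign, cut at about 17% in these data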
VIM-2 inh: blocks Pseudomonas aeruginosa VIM-2 metallo-beta-lactamase; AID 1527; purified VIM-2, nitrocefin hydrolysis, epi-absorbance fluorescence; 290,000 compounds, 0.89% hits; inhibition, % at 5.6 µM;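 active = inhibition above the mean of all tested compounds plus 3 SD, cutoff set per screening run, cut at about 7.5% in these data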;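 note: red hydrolysis product quenches plate fluorescence so inhibitors raise well fluorescence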
IMP-1 inhibitor: blocks Pseudomonas aeruginosa IMP-1 metallo-beta-lactamase | purified IMP-1, nitrocefin hydrolysis, epi-absorbance fluorescence | inhibition, % at 5.6 µM | AID 1556 | 290,000 compounds, 0.45% hits;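 active = inhibition above the mean plus 3 SD of all compounds in the same screening run, cut at about 4.5% in these data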
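System: purified IMP-1; amount: IMP-1 0.2 nM before substrate addition; compound: single dose, 5.6 µM; times: 25 °C, 15 min preincubation, 25 min reaction; signal: Epi-absorbance via hydrolysed-nitrocefin quenching of white-plate fluorescence, 480/530 nm, EDTA stop; benchmarks: DMSO with and without IMP-1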
Of the large screens only hits and unclear results are named; the others gave an inactive call. An excerpt weighted towards active compounds, which were near 2.7% of everything screened.

O=C(CCCOc1ccc(Br)cc1)NCCc1ccc(OC(F)F)cc1	none
COC(=O)c1cc(-c2ccc(OC)c(OC)c2)c2c(=O)[nH]c(=O)n(C)c2n1	VIM-2 inh 9.4
O=C(CSc1nnc(NC(=O)C2CC2)s1)NCc1ccco1	none
O=C(CSc1nc(-c2ccco2)cc(C(F)(F)F)n1)N1CCSCC1	none
CCOc1ccc(NC(=O)CSc2ncn[nH]2)c([N+](=O)[O-])c1	M18AAP inhibitor 29.9
O=C(NNC(=O)c1ccccc1Br)c1ccc(SCC2CCCO2)c([N+](=O)[O-])c1 (stereo not given)	none
Oc1ccccc1/C=N/[n+]1ccccc1	none
C(=C\c1ccccc1)/CSc1ccccn1	none
CSc1ccccc1NC(=O)C1=CC(c2ccc(C)cc2)=NS(=O)(=O)N1C	none
O=C(O)CCNc1cc(N2CCN(C(=O)c3ccco3)CC2)c2noc3c2c1C(=O)c1ccccc1-3	M18AAP inhibitor 35, CTSL1 counter 22, IMP-1 inhibitor 7.0
CCOc1ccc(C(C)=O)cc1Cn1nc(C(=O)O)c2ccccc2c1=O	VIM-2 inh 9.8
CN(C)/C=C/C(=O)c1cc(N2CCOCC2)ccc1[N+](=O)[O-]	IMP-1 inhibitor 7.4
COc1ccc(C(=O)COC(=O)CCNS(=O)(=O)c2ccccc2)cc1Br	none
CC(C)Oc1ccc2c3c(c(=O)oc2c1)CCC3	VIM-2 inh 8.6
Cn1c(=O)c2cc(NCc3ccccc3)nnc2n(C)c1=O	CTSL1 counter 56.6
Nc1nc(N2CCN(c3ccc(F)cc3)CC2)n[nH]1	none
Cc1ccc(N2C(=O)c3ccccc3NC2(C(=O)O)c2ccccc2)cc1Cl (stereo not given)	none
CCOC(=O)c1nn(-c2ccccc2C)c(=O)cc1OCC(=O)N1CCN(c2ccccc2)CC1	none (no result: M18AAP inhibitor, VIM-2 inh, IMP-1 inhibitor)
O=C(c1ccco1)N1CCN(c2ncnc3c2oc2ccccc23)CC1	VIM-2 inh 10.0
Cc1ccc(/C=C2\S/C(=N/S(=O)(=O)c3cccs3)NC2=O)cc1	none
Cc1c(Cl)cccc1NC(=O)CSc1nccn1C	none
COC(=O)c1ccc(CNC(=O)C2CCC(=O)N(C3CCCCCC3)C2)cc1 (stereo not given)	none
CN(C)c1ccc(C(=S)N2CCCCCC2)cc1	IMP-1 inhibitor 5.5
Nc1c(N2CCOCC2)cc(Cl)c2nonc12	none
Nc1scc2c(C(=O)N/N=C/c3ccc(Cl)cc3)nn(-c3ccccc3)c(=O)c12	CTSL1 counter 33.5
COc1ccc(-c2n[nH]c(=S)n2-c2ccccc2C)cc1	VIM-2 inh 8.8
CCOC(=O)c1c(NC(=O)c2ccc(S(=O)(=O)N3CCOCC3)cc2)sc2c1CC(C)(C)NC2(C)C	none
C=CCc1c(C)nc(C)nc1N/N=C/c1ccc([N+](=O)[O-])cc1	none
CCOC(=O)C1CCCN(C2=NC(=O)/C(=C/c3ccc(O)c(OCC)c3)S2)C1 (stereo not given)	VIM-2 inh 8.9
O=C(N/N=C/c1ccc(OC(=O)c2cccs2)cc1)c1ccccn1	none
CCOc1ccc(NC(=O)/C=C/c2ccccc2)c([N+](=O)[O-])c1	IMP-1 inhibitor 4.8
O=C(NCc1ccc2c(c1)OCO2)c1cc2ccccc2oc1=O	none
CCN1CCN(C2=C(NS(=O)(=O)c3ccccc3)C(=O)c3ccccc3C2=O)CC1	M18AAP inhibitor 30
COc1ccc(CN2CCNC(=O)C2CC(=O)N2CCCCO2)c(OC)c1 (stereo not given)	none
Oc1c(Br)cc(Br)cc1C=Nc1cccnc1	M18AAP inhibitor 29.7, IMP-1 inhibitor 27.9
Cc1cc(NC(=O)CSc2nc(=O)n(CCCN(C)C)c3c2CCCC3)no1	none (no result: M18AAP inhibitor, VIM-2 inh, IMP-1 inhibitor)
CCC(NS(=O)(=O)c1ccc(C)cc1)C(=O)N1CCN(c2ccccn2)CC1 (stereo not given)	IMP-1 inhibitor 4.5
CCC(C)NC(=O)c1cn(CC)c2ccc(S(=O)(=O)N(C)C)cc2c1=O (stereo not given)	none
C/C(=N\NC(=O)C(N)=O)c1cccc([N+](=O)[O-])c1	IMP-1 inhibitor 15.5
CC(CC(=O)Nc1ccccc1)NCCCN1CCCC1=O (stereo not given)	none
Fc1ccc(N=Cc2ccc[nH]2)cc1	none
Cc1noc(NS(=O)(=O)c2ccc(NC(=O)C34CC5CC(C3)CC(n3cnc(Cl)n3)(C5)C4)cc2)c1C	none
COc1cc(/C=N/NC(=O)c2ccncc2)ccc1OC(C)=O	none
Oc1c(Br)cc(C=Nc2ccc3nc(-c4ccccc4)[nH]c3c2)c(O)c1Br	M18AAP inhibitor 29
CCc1cc(C(=O)NNC(=O)CCl)sc1C	CTSL1 counter 90
CSc1nc(NCCOCCO)c2sc3nc(-c4ccco4)c4c(c3c2n1)CCC4	CTSL1 counter 17.4
CCc1cc2c(SCC(=O)c3ccccc3)ncnc2s1	CTSL1 counter 18.8
COc1cc(/C=N/Nc2cccc3cccnc23)cc(OC)c1O	M18AAP inhibitor 30
COc1cccc(C2/C(=C(/O)c3ccc(C)cc3)C(=O)C(=O)N2Cc2ccco2)c1 (stereo not given)	none
Cc1nc2cc3nc(C)sc3cc2s1	M18AAP inhibitor 29.4
O=Cc1ccc(Sc2nnc(-c3ccccc3)o2)c([N+](=O)[O-])c1	none
COc1cccc(CNc2ccccn2)c1O	none
CCOC(=O)c1c(S(=O)(=O)N2CCN(Cc3ccccc3)CC2)c(C)n(C)c1C	none
O=C(OCCN1C(=O)c2ccccc2C1=O)c1ccco1	none
CC(=O)c1nc(N2C(=O)CC(Cc3cccc(C)c3)C2=O)sc1C (stereo not given)	IMP-1 inhibitor 16.6
COC(=O)c1sc(NC(=O)c2cc(-c3ccccc3)nc3ccccc23)c(C#N)c1C	M18AAP inhibitor 45
CN1CCN(C(=O)c2ccc3c(c2)NC(=O)/C(=C/c2ccccc2)S3)CC1	VIM-2 inh 8.0
O=C(Nc1ccccc1)Nc1cccc(C(F)(F)F)c1	none
CCN(CC)C(=O)c1cccc2nc3ccccc3nc12	none
Oc1ccc(/C=N/Nc2ccnc3cc(Cl)ccc23)cc1O	M18AAP inhibitor 28.7
O=C1N/C(=C\c2ccc(O)cc2)C(=O)c2ccccc21	CTSL1 counter 108
Cc1nc(-c2ccccc2)sc1-c1n[nH]c(=S)n1C	none
Cc1ccc(Nc2nc(CSc3n[nH]c(N)n3)cs2)cc1	M18AAP inhibitor 28.9
COC(=O)c1ccccc1NC1=C/C(=N\S(=O)(=O)c2cccs2)c2ccccc2C1=O	CTSL1 counter 51.6, IMP-1 inhibitor 5.0
Cc1ccc(/C=C2\SC(=S)N(C3CCS(=O)(=O)C3)C2=O)cc1 (stereo not given)	none
COc1cc(Nc2c3c(nc4ccccc24)CCC3)cc(OC)c1OC	none
NC(=O)COC(=O)c1cccc2c1-c1ccccc1C2=O	VIM-2 inh 7.9
S=c1[nH]nc(C2CCCCC2)n1Cc1ccccc1	VIM-2 inh 9.3
COc1ccc(NC(=O)c2c(N)cnn2C)cc1	none
COc1ccc(N(C(=O)CCC(=O)Nc2cc(C)on2)C(C(=O)NC2CCCC2)c2ccco2)cc1 (stereo not given)	none
C/C(=N\Nc1ccc(C)c(Cl)c1)c1ccncc1	CTSL1 counter 18.9
CCOc1ccccc1-n1nnnc1SCC(=O)O	none
O=C(COc1ccc2c3c(c(=O)oc2c1)CCC3)N1CCCCC1	VIM-2 inh 12
NC(=O)CSc1nc2sc3c(c2c2ncnn12)CCCC3	VIM-2 inh 9.8
